This passage reports MIC results from ChEMBL document CHEMBL1127395, “Synthesis and antimicrobial activity of novel 3-[(aminopyrimidiniumyl)thio]methyl cephalosporins” (1994).

SMILES strings stand for the structures. ≈ marks a conversion by molar mass, not a printed value.

In the first assay the test system is Escherichia coli. As to the kind of experiment: In vitro minimum inhibitory concentration for Escherichia coli (ATCC-10536) by agar dilution method. Type of assay: functional. The following applies: Escherichia coli; read-out: MIC. The method in brief:
(§1)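 Two-fold serial dilutions of each compound dispersed in Mueller-Hinton agar; plates spot-inoculated with 2 μL of standard test strain at 10^7 CFU/mL, incubated 37 °C for 20 h; MIC read as lowest concentration inhibiting growth.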
As a reminder, the MIC is the least concentration at which growth counts as inhibited. For `CC(C)(O/N=C(\C(=O)NC1C(=O)N2C(C(=O)[O-])=C(CSc3nc(N)cc(N)[n+]3-c3ccccc3)CSC12)c1cnc(N)s1)C(=O)O` (centres undefined), the MIC is 0.25 µg/mL (≈ 0.365 µM).
With `Cn1cc[n+]2c(SCC3=C(C(=O)[O-])N4C(=O)C(NC(=O)/C(=N\OC(C)(C)C(=O)O)c5cnc(N)s5)C4SC3)nc(N3CCOCC3)cc12` (centres undefined), the MIC stood at 0.25 µg/mL (≈ 0.348 µM).

The test system of the next assay is Serratia marcescens. As to the kind of experiment: In vitro minimum inhibitory concentration for Serratia marcescens (ATCC-27117) by agar dilution method. The following applies: Serratia marcescens; read-out: MIC. It is filed as functional. The gist of the method:
as §1
On the technique in general: Agar dilution tests growth on a series of plates holding different concentrations.
For `CC(C)(O/N=C(\C(=O)NC1C(=O)N2C(C(=O)[O-])=C(CSc3nc(N)cc(N)[n+]3-c3ccccc3)CSC12)c1cnc(N)s1)C(=O)O` (centres undefined), the minimum inhibitory concentration (MIC) came to 0.5 µg/mL (≈ 0.729 µM).
On to `Cn1cc[n+]2c(SCC3=C(C(=O)[O-])N4C(=O)C(NC(=O)/C(=N\OC(C)(C)C(=O)O)c5cnc(N)s5)C4SC3)nc(N3CCOCC3)cc12` (centres undefined), for which the MIC amounted to 0.5 µg/mL (≈ 0.697 µM).

The next assay relates to Klebsiella pneumoniae. As to the kind of experiment: In vitro minimum inhibitory concentration for Klebsiella pneumoniae (ATCC-10031) by agar dilution method. It is filed as functional. The following applies: Klebsiella pneumoniae; read-out: MIC.
In the case of `CC(C)(O/N=C(\C(=O)NC1C(=O)N2C(C(=O)[O-])=C(CSc3nc(N)cc(N)[n+]3-c3ccccc3)CSC12)c1cnc(N)s1)C(=O)O` (centres undefined), the MIC was found to be 0.13 µg/mL (≈ 0.19 µM).
For the molecule `Cn1cc[n+]2c(SCC3=C(C(=O)[O-])N4C(=O)C(NC(=O)/C(=N\OC(C)(C)C(=O)O)c5cnc(N)s5)C4SC3)nc(N3CCOCC3)cc12` (centres undefined), the minimum inhibitory concentration (MIC) came to 0.25 µg/mL (≈ 0.348 µM).

In another assay the test system is Citrobacter freundii. As to the kind of experiment: In vitro minimum inhibitory concentration for Citrobacter freundii (ATCC-8090) by agar dilution method. It is filed as functional. The note with it: Citrobacter freundii; read-out: MIC. The gist of the method:
as §1
Regarding `CC(C)(O/N=C(\C(=O)NC1C(=O)N2C(C(=O)[O-])=C(CSc3nc(N)cc(N)[n+]3-c3ccccc3)CSC12)c1cnc(N)s1)C(=O)O` (centres undefined), the minimum inhibitory concentration (MIC) is 0.25 µg/mL (≈ 0.365 µM).
For the molecule `Cn1cc[n+]2c(SCC3=C(C(=O)[O-])N4C(=O)C(NC(=O)/C(=N\OC(C)(C)C(=O)O)c5cnc(N)s5)C4SC3)nc(N3CCOCC3)cc12` (centres undefined), the minimal inhibitory concentration (MIC) came to 0.5 µg/mL (≈ 0.697 µM).

The test system of the next assay is Proteus vulgaris. As to the kind of experiment: In vitro minimum inhibitory concentration for Proteus vulgaris (ATCC-6059) by agar dilution method. It is filed as functional. The note with it: Proteus vulgaris; read-out: MIC. The method in brief:
as §1
`CC(C)(O/N=C(\C(=O)NC1C(=O)N2C(C(=O)[O-])=C(CSc3nc(N)cc(N)[n+]3-c3ccccc3)CSC12)c1cnc(N)s1)C(=O)O` (centres undefined): the MIC stood at 0.13 µg/mL (≈ 0.19 µM).
Still for that read-out and setting: the figure for `Cn1cc[n+]2c(SCC3=C(C(=O)[O-])N4C(=O)C(NC(=O)/C(=N\OC(C)(C)C(=O)O)c5cnc(N)s5)C4SC3)nc(N3CCOCC3)cc12` (centres undefined) is 0.25 µg/mL (≈ 0.348 µM).

Another assay deals with Salmonella typhimurium. In words: In vitro minimum inhibitory concentration for Salmonella Typhimurium (ATCC-14028) by agar dilution method. Type of assay: functional, Salmonella enterica subsp. enterica serovar Typhimurium. The note with it: Salmonella enterica; read-out: MIC. The gist of the method:
as §1
As to `CC(C)(O/N=C(\C(=O)NC1C(=O)N2C(C(=O)[O-])=C(CSc3nc(N)cc(N)[n+]3-c3ccccc3)CSC12)c1cnc(N)s1)C(=O)O` (centres undefined), the MIC worked out at 0.5 µg/mL (≈ 0.729 µM).
For `Cn1cc[n+]2c(SCC3=C(C(=O)[O-])N4C(=O)C(NC(=O)/C(=N\OC(C)(C)C(=O)O)c5cnc(N)s5)C4SC3)nc(N3CCOCC3)cc12` (centres undefined), the MIC is 0.5 µg/mL (≈ 0.697 µM).

The test system of another assay is Pseudomonas aeruginosa. As to the kind of experiment: In vitro minimum inhibitory concentration for Pseudomonas aeruginosa (ATCC-27853) by agar dilution method. Type of assay: functional. The note with it: Pseudomonas aeruginosa; read-out: MIC. The gist of the method:
as §1
Consider `CC(C)(O/N=C(\C(=O)NC1C(=O)N2C(C(=O)[O-])=C(CSc3nc(N)cc(N)[n+]3-c3ccccc3)CSC12)c1cnc(N)s1)C(=O)O` (centres undefined), for which the minimal inhibitory concentration (MIC) amounted to 2 µg/mL (≈ 2.92 µM).
Consider `Cn1cc[n+]2c(SCC3=C(C(=O)[O-])N4C(=O)C(NC(=O)/C(=N\OC(C)(C)C(=O)O)c5cnc(N)s5)C4SC3)nc(N3CCOCC3)cc12` (centres undefined), for which the MIC turned out to be 4 µg/mL (≈ 5.57 µM).

A further assay deals with Staphylococcus epidermidis. As to the kind of experiment: In vitro minimum inhibitory concentration for Staphylococcus epidermidis (ATCC-12228) by agar dilution method. Type of assay: functional. The following applies: Staphylococcus epidermidis; read-out: MIC. The gist of the method:
as §1
Consider `CC(C)(O/N=C(\C(=O)NC1C(=O)N2C(C(=O)[O-])=C(CSc3nc(N)cc(N)[n+]3-c3ccccc3)CSC12)c1cnc(N)s1)C(=O)O` (centres undefined), for which the MIC was found to be 2 µg/mL (≈ 2.92 µM).
The same measure, in the same setting: next, `Cn1cc[n+]2c(SCC3=C(C(=O)[O-])N4C(=O)C(NC(=O)/C(=N\OC(C)(C)C(=O)O)c5cnc(N)s5)C4SC3)nc(N3CCOCC3)cc12` (centres undefined): 2 µg/mL (≈ 2.79 µM).

For the next assay, the system named is Enterobacter cloacae. In words: In vitro minimum inhibitory concentration for Enterobacter cloacae (ATCC-27508) by agar dilution method. Type of assay: functional. The following applies: Enterobacter cloacae; read-out: MIC. The method in brief: as §1
For the molecule `CC(C)(O/N=C(\C(=O)NC1C(=O)N2C(C(=O)[O-])=C(CSc3nc(N)cc(N)[n+]3-c3ccccc3)CSC12)c1cnc(N)s1)C(=O)O` (centres undefined), the MIC amounted to 0.06 µg/mL (≈ 0.0875 µM).
Still for that read-out and setting: next, `Cn1cc[n+]2c(SCC3=C(C(=O)[O-])N4C(=O)C(NC(=O)/C(=N\OC(C)(C)C(=O)O)c5cnc(N)s5)C4SC3)nc(N3CCOCC3)cc12` (centres undefined): 0.06 µg/mL (≈ 0.0836 µM).

Another assay has as its system Pseudomonas aeruginosa. As to the kind of experiment: In vitro minimum inhibitory concentration for Pseudomonas aeruginosa (ATCC 10145) by agar dilution method. Type of assay: functional.
Conditions: not given
The method in brief:
as §1
On to `CC(C)(O/N=C(\C(=O)NC1C(=O)N2C(C(=O)[O-])=C(CSc3nc(N)cc(N)[n+]3-c3ccccc3)CSC12)c1cnc(N)s1)C(=O)O` (centres undefined), for which 4 µg/mL (≈ 5.83 µM) was the least that counted as inhibitory (MIC).
As to `Cn1cc[n+]2c(SCC3=C(C(=O)[O-])N4C(=O)C(NC(=O)/C(=N\OC(C)(C)C(=O)O)c5cnc(N)s5)C4SC3)nc(N3CCOCC3)cc12` (centres undefined), the MIC was 8 µg/mL (≈ 11.1 µM).

The test system of another assay is Klebsiella aerogenes. As to the kind of experiment: In vitro minimum inhibitory concentration for Enterobacter aerogenes (ATCC-29751) by agar dilution method. The following applies: Klebsiella aerogenes; read-out: MIC. It is filed as functional. The method in brief: as §1
As to `CC(C)(O/N=C(\C(=O)NC1C(=O)N2C(C(=O)[O-])=C(CSc3nc(N)cc(N)[n+]3-c3ccccc3)CSC12)c1cnc(N)s1)C(=O)O` (centres undefined), the MIC was found to be 0.5 µg/mL (≈ 0.729 µM).
On to `Cn1cc[n+]2c(SCC3=C(C(=O)[O-])N4C(=O)C(NC(=O)/C(=N\OC(C)(C)C(=O)O)c5cnc(N)s5)C4SC3)nc(N3CCOCC3)cc12` (centres undefined), for which the MIC stood at 8 µg/mL (≈ 11.1 µM).

For a further assay, the system named is Staphylococcus aureus. As to the kind of experiment: In vitro minimum inhibitory concentration for Staphylococcus aureus (ATCC 6538p) by agar dilution method. Type of assay: functional. The following applies: Staphylococcus aureus, ATCC 6538p; read-out: MIC. The gist of the method:
as §1
As to `CC(C)(O/N=C(\C(=O)NC1C(=O)N2C(C(=O)[O-])=C(CSc3nc(N)cc(N)[n+]3-c3ccccc3)CSC12)c1cnc(N)s1)C(=O)O` (centres undefined), the MIC amounted to 4 µg/mL (≈ 5.83 µM).
`Cn1cc[n+]2c(SCC3=C(C(=O)[O-])N4C(=O)C(NC(=O)/C(=N\OC(C)(C)C(=O)O)c5cnc(N)s5)C4SC3)nc(N3CCOCC3)cc12` (centres undefined): the MIC is 8 µg/mL (≈ 11.1 µM).
